Activity calls are given as the source filed them. The calls are words filed in the database; no cut-off is given here.
Columns and labels:
UO-31 = assay: Growth inhibition of human UO31 cells; type: functional
Procedure, shortened: (§1)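 Run in the NCI 60-cell-line screen under the standard NCI protocol. Cells were tested at concentrations up to 10^-4 M. Potency was expressed as GI50 (M), taken from the NCI mean-graph data.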

PC-3 = assay: Growth inhibition of human PC3 cells; type: functional; procedure, shortened: as §1
DU-145 = assay: Growth inhibition of human DU145 cells; type: functional
Procedure, shortened: (§2)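 Tested in the NCI 60-cell-line screen using the standard NCI protocol, with concentrations up to 10^-4 M. Growth inhibition is reported as GI50 (M), taken from the NCI mean graphs.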

MCF7 = assay: Growth inhibition of human MCF7 cells; type: functional; procedure, shortened: as §2
NCI/ADR-RES = assay: Growth inhibition of human NCI/ADR-RES cells; type: functional; procedure, shortened: as §2
MDA-MB-231 = assay: Growth inhibition of human MDA-MB-231 cells; type: functional; procedure, shortened: as §2
[1] = Growth inhibition of human Hs 578T cells; type: functional; procedure, shortened: as §2
MDA-MB-435 = assay: Growth inhibition of human MDA-MB-435 cells; type: functional; procedure, shortened: as §2
MDA-N = assay: Growth inhibition of human MDA-N cells; type: functional; procedure, shortened: as §2
BT-549 = assay: Growth inhibition of human BT549 cells; type: functional; procedure, shortened: as §2
T47D = assay: Growth inhibition of human T47D cells; type: functional; procedure, shortened: as §1
Enterococcus faecalis = assay: Antimicrobial activity against Enterococcus faecalis at 100 ug/ml; type: functional, organism-based
Bacillus subtilis = assay: Antimicrobial activity against Bacillus subtilis at 100 ug/ml; type: functional, organism-based
Staphylococcus aureus = assay: Antimicrobial activity against Staphylococcus aureus at 100 ug/ml; type: functional, organism-based
Salmonella typhimurium = assay: Antimicrobial activity against Salmonella Typhimurium at 100 ug/ml; type: functional, organism-based; conditions: Salmonella enterica subsp. enterica serovar Typhimurium
Escherichia coli = assay: Antimicrobial activity against Escherichia coli at 100 ug/ml; type: functional, organism-based
Proteus sp. = assay: Antimicrobial activity against Proteus sp. at 100 ug/ml; type: functional, organism-based
Candida albicans = assay: Antimicrobial activity against Candida albicans at 100 ug/ml; type: functional, organism-based
CCRF-CEM = assay: Growth inhibition of human CCRF-CEM cells; type: functional; procedure, shortened: as §2
HL-60(TB) = assay: Growth inhibition of human HL-60(TB) cells; type: functional
Procedure, shortened: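 Run in the NCI 60-cell line panel using the standard NCI protocol. The value is reported as GI50 in molar units, with 10^-4 M the top concentration examined.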

K562 = assay: Growth inhibition of human K562 cells; type: functional; procedure, shortened: as §2
MOLT-4 = assay: Growth inhibition of human MOLT4 cells; type: functional; procedure, shortened: as §2
[2] = Growth inhibition of human RPMI8266 cells; type: functional; procedure, shortened: as §1
SR = assay: Growth inhibition of human SR cells; type: functional; procedure, shortened: as §1
A549 = assay: Growth inhibition of human A549 cells; type: functional
EKVX = assay: Growth inhibition of human EKVX cells; type: functional; procedure, shortened: as §2
HOP-62 = assay: Growth inhibition of human HOP62 cells; type: functional; procedure, shortened: as §2
HOP-92 = assay: Growth inhibition of human HOP92 cells; type: functional; procedure, shortened: as §2
NCI-H226 = assay: Growth inhibition of human NCI-H226 cells; type: functional; procedure, shortened: as §2
NCI-H23 = assay: Growth inhibition of human NCI-H23 cells; type: functional; procedure, shortened: as §2
NCI-H322M = assay: Growth inhibition of human NCI-H322M cells; type: functional; procedure, shortened: as §2
NCI-H460 = assay: Growth inhibition of human NCI-H460 cells; type: functional; procedure, shortened: as §2
NCI-H522 = assay: Growth inhibition of human NCI-H522 cells; type: functional; procedure, shortened: as §2
COLO 205 = assay: Growth inhibition of human COLO205 cells; type: functional; procedure, shortened: as §2
HCC 2998 = assay: Growth inhibition of human HCC2998 cells; type: functional; procedure, shortened: as §2
HCT-116 = assay: Growth inhibition of human HCT116 cells; type: functional; procedure, shortened: as §2
[3] = read-out: pLC50 (the source's name) (converted)

COc1cccc(/C=C/[C@H]2O[C@@H](C)[C@H](O)[C@@H]2O)c1CO [VARITRIOL]
GI50 (UO-31): > 100 µM | CC50 (UO-31; [3]): > 100 µM | TGI (UO-31; read-out: pTGI): > 100 µM | GI50 (PC-3): > 100 µM | CC50 (PC-3; [3]): > 100 µM | TGI (PC-3; read-out: pTGI): > 100 µM | GI50 (DU-145): 1100 nM | CC50 (DU-145; [3]): > 100 µM | TGI (DU-145; read-out: pTGI (converted)): 2400 nM | GI50 (MCF7): > 100 µM | CC50 (MCF7; [3]): > 100 µM | TGI (MCF7; read-out: pTGI): > 100 µM | GI50 (NCI/ADR-RES): > 100 µM | CC50 (NCI/ADR-RES; [3]): > 100 µM | TGI (NCI/ADR-RES; read-out: pTGI): > 100 µM | GI50 (MDA-MB-231): > 100 µM | CC50 (MDA-MB-231; [3]): > 100 µM | TGI (MDA-MB-231; read-out: pTGI): > 100 µM | GI50 [1]: > 100 µM | CC50 [1, 3]: > 100 µM | TGI ([1]; read-out: pTGI): > 100 µM | GI50 (MDA-MB-435): > 100 µM | CC50 (MDA-MB-435; [3]): > 100 µM | TGI (MDA-MB-435; read-out: pTGI): > 100 µM | GI50 (MDA-N): > 100 µM | CC50 (MDA-N; [3]): > 100 µM | TGI (MDA-N; read-out: pTGI): > 100 µM | GI50 (BT-549): > 100 µM | CC50 (BT-549; [3]): > 100 µM | TGI (BT-549; read-out: pTGI): > 100 µM | GI50 (T47D): 209 nM | CC50 (T47D; [3]): > 100 µM | TGI (T47D; read-out: pTGI (converted)): 1050 nM | Activity (Enterococcus faecalis): inactive | Activity (Bacillus subtilis): inactive | Activity (Staphylococcus aureus): inactive | Activity (Salmonella typhimurium): inactive | Activity (Escherichia coli): inactive | Activity (Proteus sp.): inactive | Activity (Candida albicans): inactive | GI50 (CCRF-CEM): 25.7 µM | CC50 (CCRF-CEM; [3]): > 100 µM | TGI (CCRF-CEM; read-out: pTGI (converted)): 70.8 µM | GI50 (HL-60(TB)): 25.1 µM | CC50 (HL-60(TB); [3]): > 100 µM | TGI (HL-60(TB); read-out: pTGI): > 100 µM | GI50 (K562): > 100 µM | CC50 (K562; [3]): > 100 µM | TGI (K562; read-out: pTGI): > 100 µM | GI50 (MOLT-4): > 100 µM | CC50 (MOLT-4; [3]): > 100 µM | TGI (MOLT-4; read-out: pTGI): > 100 µM | GI50 [2]: > 100 µM | CC50 [2, 3]: > 100 µM | TGI ([2]; read-out: pTGI): > 100 µM | GI50 (SR): > 100 µM | CC50 (SR; [3]): > 100 µM | TGI (SR; read-out: pTGI): > 100 µM | GI50 (A549): > 100 µM | CC50 (A549; [3]): > 100 µM | TGI (A549; read-out: pTGI): > 100 µM | GI50 (EKVX): > 100 µM | CC50 (EKVX; [3]): > 100 µM | TGI (EKVX; read-out: pTGI): > 100 µM | GI50 (HOP-62): > 100 µM | CC50 (HOP-62; [3]): > 100 µM | TGI (HOP-62; read-out: pTGI): > 100 µM | GI50 (HOP-92): > 100 µM | CC50 (HOP-92; [3]): > 100 µM | TGI (HOP-92; read-out: pTGI): > 100 µM | GI50 (NCI-H226): > 100 µM | CC50 (NCI-H226; [3]): > 100 µM | TGI (NCI-H226; read-out: pTGI): > 100 µM | GI50 (NCI-H23): > 100 µM | CC50 (NCI-H23; [3]): > 100 µM | TGI (NCI-H23; read-out: pTGI): > 100 µM | GI50 (NCI-H322M): > 100 µM | CC50 (NCI-H322M; [3]): > 100 µM | TGI (NCI-H322M; read-out: pTGI): > 100 µM | GI50 (NCI-H460): > 100 µM | CC50 (NCI-H460; [3]): > 100 µM | TGI (NCI-H460; read-out: pTGI): > 100 µM | GI50 (NCI-H522): > 100 µM | CC50 (NCI-H522; [3]): > 100 µM | TGI (NCI-H522; read-out: pTGI): > 100 µM | GI50 (COLO 205): 95.5 µM | CC50 (COLO 205; [3]): > 100 µM | TGI (COLO 205; read-out: pTGI): > 100 µM | GI50 (HCC 2998): > 100 µM | CC50 (HCC 2998; [3]): > 100 µM | TGI (HCC 2998; read-out: pTGI): > 100 µM | GI50 (HCT-116): > 100 µM
